Only some compounds are listed: those with a hit (about 2.4% of all), similar ones and a draw of the others.
Cneo AK release – causes C. neoformans cell lysis. 360,000 compounds, 0.2% hits. adenylate kinase release luminescence, 4 h; normalised: neutral wells 0, clomiphene wells 100. lysis activity, % at 15 µM;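 active = mean lysis activity across replicates of at least 80%, whatever share of replicates individually reach that level; inactive = mean lysis activity below 80%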
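Material – log-phase Cryptococcus neoformans yeast cells · Input – 5 × 10^6 yeast cells/mL · Medium – fresh YPD growth medium · Doses – single compound concentration per well · Timing – static 4 h at 37 °C with compound, 1 h detection · Detection – adenylate kinase release luminescence · Read-out – signal increase indicating cell lysis · Control set – Clomiphene as positive lysis control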
miR-122 sensor – inhibitors of miR-122 in Huh7 cells. Huh7 miR-122 Renilla luciferase sensor, 48 h; neutral wells = 0, positive control = 100. activation (reporter increase), % at 12.5 µM. 340,000 compounds, 0.3% hits;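 active = mean replicate activation score at least 90 and every replicate individually at or above 90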;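 also: higher luciferase means less miR-122 activity so hits act as miR-122 inhibitors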
GSIS activator – primary screen for activators of insulin secretion dependent on glucose, INS-1E cells, GLuc reporter luminescence; INS-1E GLuc reporter insulin secretion, 2-3 h; AID 743287; 370,000 compounds, 0.61% hits; activation, % at 16.6 µM;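 active = lowest replicate activation of at least 40%, so every replicate reaches that level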;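 also: 0% = median of neutral control wells and 100% = median of IBMX positive control wells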
Rtt109 Vps75 – blocks Candida albicans Rtt109/Vps75 acetyltransferase activity; 330,000 compounds, 0.16% hits; purified Rtt109/Vps75, ThioGlo CoA-SH fluorescence, 4 h; Q5AAJ8; AID 540336; inhibition, % at 34.9 µM;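 active = inhibition of at least 50% in every replicate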
Target sequence (Q5AAJ8 whole entry, looked up): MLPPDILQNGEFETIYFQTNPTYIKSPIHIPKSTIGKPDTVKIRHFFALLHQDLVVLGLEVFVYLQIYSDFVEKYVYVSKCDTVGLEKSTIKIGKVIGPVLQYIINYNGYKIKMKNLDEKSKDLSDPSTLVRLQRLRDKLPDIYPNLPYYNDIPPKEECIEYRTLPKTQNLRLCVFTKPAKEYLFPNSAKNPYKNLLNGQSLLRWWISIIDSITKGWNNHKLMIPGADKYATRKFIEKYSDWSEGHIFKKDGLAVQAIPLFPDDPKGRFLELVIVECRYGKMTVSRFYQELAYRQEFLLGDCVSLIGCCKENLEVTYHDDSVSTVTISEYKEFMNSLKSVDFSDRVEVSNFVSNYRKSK
HIV Env fusion – blocks HIV Env-driven cell-cell fusion; HeLa-JRFL Env/CEM21 cell fusion, luciferase; inhibition, % at 12.3 µM; 360,000 compounds, 1.1% hits;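 active = mean replicate inhibition score of at least 50 and every replicate individually at or above 50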;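 also: 0% = plate neutral controls and 100% = maraviroc near 300 nM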
dFosB act-1 – mouse delta FosB homodimer activation. AID 493131. 340,000 compounds, 0.99% hits. activation, % at 25 µM. purified delta FosB, TAMRA-CDK5 oligo fluorescence polarization; percent of positive-control signal above neutral wells;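 active = mean activation above about 17%, with every replicate also reaching it, limit read from the data, passing the limit was not always enough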
dFosB act-2 – activators of mouse delta FosB homodimer DNA binding; shares compounds with dFosB act-1; purified delta FosB, TAMRA-CDK5 oligo fluorescence polarization; normalised: neutral wells 0, positive control 100; activation, % at 24.9 µM; 2,400 tested, under 10 active; AID 588690;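 active = highest replicate activation at or above 34% and every replicate reaching that threshold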;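 also: higher polarization means more probe DNA bound by delta FosB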
Starred values were filed as active, the others as inactive; · = no result shown; [ ] = dose if it differs, or a comment.

SMILES | Cneo AK release | miR-122 sensor | GSIS activator | Rtt109 Vps75 | HIV Env fusion | dFosB act-1 | dFosB act-2
CN1CCN(C(=O)C[C@@H]2CC[C@H]3[C@@H](COC[C@@H](O)CN3C(=O)Nc3ccc(F)cc3)O2)CC1 | 2 | -6[16.7 µM] | 1 | · | -18[16.7 µM] | · | ·
CCCOc1ccc(-c2csc3ncn(Cc4ccc(C(=O)O)cc4)c(=O)c23)cc1 | · | · | -25 | -1 | 8 | 24* | 8
Nc1nonc1-n1nnc(C(=O)N/N=C/c2ccc(F)cc2)c1-c1cccs1 | 0 | -1 | -5 | -6 | 0 | 55* | -3
Cc1ccccc1OCc1nnc(SCC(=O)Nc2ccc3c(c2)OCO3)n1C | -2 | 2 | 6 | 4 | 42 | -5 | ·
O=C(C[C@@H]1CC[C@H]2[C@@H](COC[C@H](O)CN2S(=O)(=O)c2ccccc2)O1)Nc1ccccc1 | -4 | -4[16.7 µM] | -3 | · | · | · | ·
C[C@H](NC(=O)C[C@H]1C[C@H]2c3cc(NS(C)(=O)=O)ccc3O[C@H]2[C@H](CO)O1)c1ccccc1 | 1 | 2[16.7 µM] | 17 | · | -8[16.7 µM] | · | ·
O=C1NC(=O)/C(=C\c2ccc(OCc3cccc([N+](=O)[O-])c3)cc2)N1 | · | · | -7 | 0 | 3 | 31* | 8
COc1ccccc1S(=O)(=O)N[C@H]1CC[C@@H](CCNC(=O)C2CCCC2)O[C@H]1CO | -1 | 10[16.7 µM] | 4 | · | 7[16.7 µM] | · | ·
CNC[C@H]1OCCCC[C@H](C)Oc2ccc(NS(=O)(=O)c3cn(C)cn3)cc2C(=O)N([C@@H](C)CO)C[C@H]1C | -7 | 10[16.7 µM] | 35 | · | -17[16.7 µM] | · | ·
CCN(C1CCCCC1)S(=O)(=O)c1ccc(S(=O)(=O)NCCc2ccncc2)cc1 | 6 | 49 | · | -9 | 34 | -7 | ·
COc1ccc2c(c1)CCc1c(C(=O)Nc3ccn(Cc4ccc(C)cc4)n3)noc1-2 | -3 | -4 | · | -11 | · | 28* | -4
O=C(Cn1cnc2ccccc2c1=O)Nc1nnc(SCc2ccc(Cl)cc2)s1 | -1 | -2 | 1 | -1 | 4 | 25* | -5
COc1ccc(Cn2c(CCC(=O)Nc3ccc(C)c(C)c3)nc3cccnc32)cc1 | 1 | 1 | · | -5 | -57 | 18* | -8
COC(=O)c1c(NC(=O)c2cccc([N+](=O)[O-])c2)sc(C(N)=O)c1C | · | · | 9 | -12 | 6 | 29* | -7
O=C(COC(=O)/C=C/c1cccc(Br)c1)NCc1ccco1 | -5 | · | 7 | -2 | 2 | -3 | ·
O=C(C1CCC(CNc2nc(=S)[nH]c3ccccc23)CC1)N1CCN(c2ccc(F)cc2)CC1 (configuration not stated) | · | · | -32 | 5 | 19 | 37* | 1
COCCNC(=O)C[C@@H]1CC[C@H]2[C@@H](COC[C@@H](O)CN2S(=O)(=O)c2ccccc2C)O1 | -1 | -1[16.7 µM] | 7 | · | · | · | ·
C[C@H](CO)N1C[C@H](C)[C@H](CN(C)Cc2ccc(Cl)c(Cl)c2)Oc2ccc(NC(=O)NC3CCCCC3)cc2C1=O | -3 | -10[16.7 µM] | -7 | · | 10[16.7 µM] | · | ·
CC(=O)N1CCN(c2ccc(NC(=O)C(c3ccccc3)c3ccccc3)cc2)CC1 | 1 | -11 | · | -3 | -8 | -13 | ·
COCc1cc(C)nc(OCC(=O)N/N=C/c2ccc(-c3cccc([N+](=O)[O-])c3)o2)c1C#N | · | · | · | · | 7 | · | ·
Cc1ccc(-c2ccc3c(c2)O[C@H](CN(C)Cc2ccccn2)[C@@H](C)CN([C@@H](C)CO)S3(=O)=O)cc1 | -2 | 34[16.7 µM] | -20 | · | 24[16.7 µM] | · | ·
C[C@H]1CN([C@@H](C)CO)C(=O)c2cccc(NC(=O)Nc3ccc(C(F)(F)F)cc3)c2O[C@@H]1CN(C)S(=O)(=O)c1ccccc1 | -1 | · | -11 | 3 | -106 | 29* | 4
O=C(CSc1nnc(SCc2ccc(Cl)cc2)s1)N/N=C/c1c[nH]c2ccccc12 | · | · | 96* | 0 | · | 38* | 5
